# Source: ChEMBL document CHEMBL3045604, “Phytotoxicity of sarmentine isolated from long pepper (Piper longum) fruit” (J Agric Food Chem, 2010)
# Active and inactive are the calls of the source. No cut-off for these calls is given here.
# Assays:
# Echinochloa crus-galli [1] = experiment: (§1) Phytotoxicity against Echinochloa crus-galli (barnyard grass) assessed as mortality measured after 3 days at 5 mg/ml by foliar spraying; assay type: functional; details: for mortality at 5000 µg/mL: 72 h
# In short: (§2)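 Whole plants sprayed on the foliage with freshly prepared test solution at 5 mg/mL. Spray volume was matched to foliar surface area, roughly 1 to 3 mL per pot. One or two pots were treated per species, depending on foliar area and plant availability.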
# Oryza sativa = experiment: Herbicidal activity against Oryza sativa (rice) (M-104) Oryza sativa L assessed as mortality measured after 3 days at 5 mg/ml by foliar spraying; assay type: organism-based; details: in vivo, other, 72 h; in short: as §2
# Rumex crispus = experiment: Phytotoxicity against curly dock Rumex crispus assessed as mortality measured after 3 days at 5 mg/ml by foliar spraying; assay type: functional; details: 72 h; in short: as §2
# Solanum nigrum = experiment: Phytotoxicity against Solanum nigrum (black nightshade) assessed as mortality measured after 3 days at 5 mg/ml by foliar spraying; assay type: functional; details: 72 h; in short: as §2
# Mutarda arvensis = experiment: Phytotoxicity against wild mustard Sinapis arvensis assessed as mortality measured after 3 days at 5 mg/ml by foliar spraying; assay type: functional; details: 72 h; in short: as §2
# Poa annua = experiment: Phytotoxicity against annual bluegrass Poa annua assessed as mortality measured after 3 days at 5 mg/ml by foliar spraying; assay type: functional; details: 72 h; in short: as §2
# Chenopodium album = experiment: Phytotoxicity against Chenopodium album assessed as mortality measured after 3 days at 5 mg/ml by foliar spraying; assay type: functional; details: 72 h; in short: as §2
# Taraxacum officinale = experiment: Phytotoxicity against dandelion Taraxacum officinale (dandelion) assessed as mortality measured after 3 days at 5 mg/ml by foliar spraying; assay type: functional; details: 72 h; in short: as §2
# Leptochloa = experiment: Phytotoxicity against Leptochloa fascicularis (sprangletop) assessed as mortality measured after 3 days at 5 mg/ml by foliar spraying; assay type: functional; details: 72 h; in short: as §2
# Cyperus difformis = experiment: Phytotoxicity against sedge Cyperus difformis assessed as mortality measured after 3 days at 5 mg/ml by foliar spraying; assay type: functional; details: 72 h; in short: as §2
# Erigeron canadensis = experiment: Phytotoxicity against Conyza canadensis (horseweed)assessed as mortality measured after 3 days at 5 mg/ml by foliar spraying; assay type: functional; details: 72 h; in short: as §2
# Digitaria sanguinalis = experiment: Phytotoxicity against Digitaria sanguinalis (hairy crabgrass) assessed as mortality measured after 3 days at 5 mg/ml by foliar spraying; assay type: functional; details: 72 h; in short: as §2
# Convolvulus arvensis = experiment: Phytotoxicity against Convolvulus arvensis assessed as mortality measured after 3 days at 5 mg/ml by foliar spraying; assay type: functional; details: 72 h; in short: as §2
# Echinochloa crus-galli [2] = experiment: as §1; assay type: functional; details: 72 h; in short: as §2
# Amaranthus retroflexus = experiment: Phytotoxicity against Amaranthus retroflexus assessed as mortality measured after 3 days at 5 mg/ml by foliar spraying; assay type: functional; details: 72 h; in short: as §2
Compound,mortality at 5000 µg/mL (Echinochloa crus-galli [1]),further results
O=C(/C=C/c1ccccc1)N1CCCCC1,40%,–
CCCCC/C=C\C=C\C(=O)OCC,< 20%,–
CCCCCCC/C=C/C(=O)NC1CCCC1,< 20%,–
CCCCC/C=C\C=C\C(=O)NC1CCCC1,< 20%,–
O=C(/C=C/c1ccccc1)NC1CCCC1,< 20%,–
CCCCCCC/C=C/C(=O)N1CCCC1,80%,–
O=C(/C=C/c1ccccc1)N1CCCC1,80%,–
CCCCCCC/C=C/C(=O)N1CCCCC1,80%,–
CCCCCCC/C=C/C(=O)N1CCCCCC1,80%,–
O=C(/C=C/c1ccccc1)N1CCCCCC1,< 20%,–
C1CCCNCC1,–,mortality (Echinochloa crus-galli [1]): inactive
C1CCNC1,–,mortality (Echinochloa crus-galli [1]): inactive
C1CCNCC1,–,mortality (Echinochloa crus-galli [1]): inactive
NC1CCCC1,–,mortality (Echinochloa crus-galli [1]): inactive
CCCCCCC/C=C/C(=O)O [2E-DECENOIC ACID],80%,–
"CCCCC/C=C\C=C\C(=O)N1CCCCCC1 [(2E,4Z-DECADIENOYL)HEXAMETHLENEIMINE]",80%,–
"CCCCC/C=C\C=C\C(=O)N1CCCCC1 [(2E,4Z-DECADIENOYL)PIPERIDINE]",80%,–
"CCCCC/C=C\C=C\C(=O)N1CCCC1 [(2E,4Z-DECADIENOYL)PYRROLIDINE]",80%,–
O=C(O)/C=C/c1ccccc1 [CINNAMIC ACID],60%,–
CCCCCCCCCC(=O)O [DECANOIC ACID],80%,–
CCCCCCCCCC(=O)N1CCCCCC1 [N-(DECANOYL)HEXAMETHYLENEIMINE],80%,–
CCCCCCCCCC(=O)N1CCCCC1 [N-(DECANOYL)PIPERIDINE],80%,–
CCCCCCCCCC(=O)N1CCCC1 [N-(DECANOYL)PYRROLIDINE],80%,–
CCCCCCCCCC(=O)NC1CCCC1 [N-CYCLOPENTYLDECANAMIDE],< 20%,–
CCCCC/C=C/C=C/C(=O)N1CCCC1 [SARMENTINE],80%,mortality (Oryza sativa): Not Active; mortality at 5000 µg/mL (Rumex crispus): 80%; mortality at 5000 µg/mL (Solanum nigrum): 80%; mortality at 5000 µg/mL (Mutarda arvensis): 80%; mortality at 5000 µg/mL (Poa annua): 80%; mortality at 5000 µg/mL (Chenopodium album): 80%; mortality at 5000 µg/mL (Taraxacum officinale): 80%; mortality at 5000 µg/mL (Leptochloa): 80%; mortality at 5000 µg/mL (Cyperus difformis): 20%; mortality at 5000 µg/mL (Erigeron canadensis): < 20%; mortality at 5000 µg/mL (Digitaria sanguinalis): 80%; mortality at 5000 µg/mL (Convolvulus arvensis): 80%; mortality at 5000 µg/mL (Echinochloa crus-galli [2]): 80%; mortality at 5000 µg/mL (Amaranthus retroflexus): 80%
